From ChEMBL document CHEMBL4145478, “Synthesis and biological evaluation of bifendate derivatives bearing 6,7-dihydro-dibenzo[c,e]azepine scaffold as potential P-glycoprotein and tumor metastasis inhibitors” (Eur J Med Chem, 2018)
Where a name gives a salt, the structure may show the parent alone. The source made the active and inactive calls. No cut-off for these calls is given here.

Experiments:
K562 [1] = assay: Cytotoxicity against human K562 cells assessed as reduction in cell viability after 72 hrs by MTS assay; type: cell-based; settings: K562, 72 h
How it was run: (§1)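 Cells (1×10^4/well) in RPMI-1640 grown 24 h, then exposed to a range of concentrations for 72 h at 37 °C, 5% CO₂. MTS added for a further 3 h at 37 °C; absorbance read at 490 nm. IC50 from dose-response curves; means of triplicate experiments.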

K562/A02 [2] = assay: Cytotoxicity against human K562/A02 cells assessed as reduction in cell viability after 72 hrs by MTS assay; type: cell-based; settings: K562/A02, 72 h; how it was run: as §1
[3] = Selectivity ratio of IC50 for human K562/A02 cells to IC50 for human K562 cells; type: ADME; settings: K562/A02 cells and K562 cells, read-out: Ratio IC50
[4] = tested on: MMP-9 (92 kDa type IV collagenase, Homo sapiens); assay: Inhibition of MMP9 activity in human MDA-MB-231 cells at 5 uM after 24 hrs by gelatin zymography assay relative to control; values are per cent of control
MDA-MB-231 [5] = assay: Antimigratory activity against human MDA-MB-231 cells assessed as reduction in cell invasion at 5 to 45 uM after 24 hrs by crystal violet staining-based matrigel assay; type: functional
How it was run: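 MDA-MB-231 cells pretreated 24 h with 5, 15 or 45 μM, seeded in serum-free medium into transwell chambers precoated with matrigel (40 μg/100 μL/chamber, 37°C, 1 h); lower compartment medium with 10% FBS. Incubation 24 h, then invaded cells stained with crystal violet and counted in three random fields; expressed as % of control.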

K562/A02 [6] = assay: Inhibition of P-gp-mediated drug resistance in human K562/A02 cells assessed as reduction in adriamycin IC50 at 2 uM after 72 hrs by MTS assay relative to adriamycin alone; type: cell-based
How it was run: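 K562/A02 cells exposed to adriamycin with or without 2.0 μM modulator; verapamil 2.0 μM as reference. Viability by MTS after 72 h at 37 °C (absorbance 490 nm), adriamycin IC50 from dose-response curves. Reversal fold = adriamycin IC50 alone / adriamycin IC50 with modulator.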

MDA-MB-231 [7] = assay: Antiproliferative activity against human MDA-MB-231 cells after 72 hrs by MTT assay; type: cell-based; settings: MDA-MB-231, 72 h
MDA-MB-231 [8] = assay: Antimigratory activity against human MDA-MB-231 cells assessed as reduction in wound healing after 24 hrs by inverted microscopic analysis; type: functional, cell-based
How it was run: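 Confluent MDA-MB-231 monolayer scratched with 200 μL pipette tip, washed twice with PBS, then exposed to 5, 15 or 45 μM in DMEM with 10% FBS. Wound photographed by inverted microscope at 0 and 24 h. Relative migration = migration distance of treated cells divided by that of control.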

[9] = target: 72 kDa type IV collagenase (Homo sapiens) (UniProt P08253); assay: Inhibition of MMP2 activity in human MDA-MB-231 cells after 24 hrs by gelatin zymography assay; type: cell-based
Chain of 72 kDa type IV collagenase (Homo sapiens) (P08253 110-660 limits assumed): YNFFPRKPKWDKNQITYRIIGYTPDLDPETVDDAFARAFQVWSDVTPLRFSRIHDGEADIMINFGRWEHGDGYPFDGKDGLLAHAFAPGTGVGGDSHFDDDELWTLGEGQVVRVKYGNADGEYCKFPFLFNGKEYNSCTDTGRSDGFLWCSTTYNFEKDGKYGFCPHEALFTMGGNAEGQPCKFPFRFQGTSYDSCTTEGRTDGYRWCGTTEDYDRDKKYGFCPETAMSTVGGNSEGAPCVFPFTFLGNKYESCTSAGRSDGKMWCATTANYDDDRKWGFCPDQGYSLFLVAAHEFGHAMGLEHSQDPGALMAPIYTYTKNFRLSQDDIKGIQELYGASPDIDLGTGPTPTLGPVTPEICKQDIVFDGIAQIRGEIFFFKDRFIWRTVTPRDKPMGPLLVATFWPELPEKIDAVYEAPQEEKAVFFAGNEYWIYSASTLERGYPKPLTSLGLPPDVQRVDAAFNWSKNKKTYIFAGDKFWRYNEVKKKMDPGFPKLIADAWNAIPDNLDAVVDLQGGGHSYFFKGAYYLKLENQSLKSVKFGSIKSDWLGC

K562/A02 [10] = assay: Inhibition of P-gp mediated efflux in human K562/A02 cells assessed as increase in intracellular Rh123 accumulation after 1 hr by flow cytometric analysis; type: cell-based
How it was run: (§2)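 1×10^6 K562 or K562/A02 cells preincubated 1 h at 37 °C with compound (10 μM single dose; dose-response at 10, 3.3 and 0.3 μM), verapamil or 0.1% DMSO vehicle, then 0.5 μM Rh123 for 30 min. Stopped and washed three times with ice-cold PBS; flow cytometry. Fold change = fluorescence over vehicle; mean ± S.D., three independent experiments.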

K562/A02 [11] = assay: Effect on P-gp protein expression in human K562/A02 cells at 2 uM after 48 hrs by Western blot analysis; type: functional, cell-based
MDA-MB-231 [12] = assay: Antimigratory activity against human MDA-MB-231 cells assessed as delay in cell migration at 5 to 45 uM after 4 hrs by crystal violet staining-based chamber migration assay relative to control; type: functional
How it was run: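 MDA-MB-231 cells pretreated 24 h with 5, 15 or 45 μM, suspended in serum-free medium and placed in upper transwell compartment; lower compartment medium with 10% FBS. After 4 h non-migrated cells swabbed off; migrated cells fixed in methanol, stained with 0.5% crystal violet, counted manually in three random fields. Migrated cells expressed as % of control.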

MDA-MB-231 [13] = assay: Inhibition of MMP2 expression in human MDA-MB-231 cells after 24 hrs by Western blot analysis; type: functional, cell-based
How it was run: (§3)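 MDA-MB-231 cells exposed to 5, 15 or 45 μM for 24 h, then lysed; immunoblotted with antibodies against MMP-2 and MMP-9; detection with BCIP/NBT alkaline phosphatase substrate for 15 min.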

K562/A02 [14] = assay: Effect on P-gp mRNA expression in human K562/A02 cells at 2 uM after 48 hrs by RT-PCR analysis; type: functional, cell-based
K562 [15] = assay: Effect on intracellular Rh123 accumulation in human K562 cells at 0.3 to 10 uM after 1 hr by flow cytometric analysis; type: functional, cell-based; how it was run: as §2
[16] = target: 72 kDa type IV collagenase (Homo sapiens) (UniProt P08253); assay: Residual MMP2 activity in human MDA-MB-231 cells at 5 uM after 24 hrs by gelatin zymography assay relative to control
[17] = target: Matrix metalloproteinase-9 (Homo sapiens) (UniProt P14780); assay: Inhibition of MMP9 activity in human MDA-MB-231 cells after 24 hrs by gelatin zymography assay
Chain of Matrix metalloproteinase-9 (Homo sapiens) (P14780 whole entry): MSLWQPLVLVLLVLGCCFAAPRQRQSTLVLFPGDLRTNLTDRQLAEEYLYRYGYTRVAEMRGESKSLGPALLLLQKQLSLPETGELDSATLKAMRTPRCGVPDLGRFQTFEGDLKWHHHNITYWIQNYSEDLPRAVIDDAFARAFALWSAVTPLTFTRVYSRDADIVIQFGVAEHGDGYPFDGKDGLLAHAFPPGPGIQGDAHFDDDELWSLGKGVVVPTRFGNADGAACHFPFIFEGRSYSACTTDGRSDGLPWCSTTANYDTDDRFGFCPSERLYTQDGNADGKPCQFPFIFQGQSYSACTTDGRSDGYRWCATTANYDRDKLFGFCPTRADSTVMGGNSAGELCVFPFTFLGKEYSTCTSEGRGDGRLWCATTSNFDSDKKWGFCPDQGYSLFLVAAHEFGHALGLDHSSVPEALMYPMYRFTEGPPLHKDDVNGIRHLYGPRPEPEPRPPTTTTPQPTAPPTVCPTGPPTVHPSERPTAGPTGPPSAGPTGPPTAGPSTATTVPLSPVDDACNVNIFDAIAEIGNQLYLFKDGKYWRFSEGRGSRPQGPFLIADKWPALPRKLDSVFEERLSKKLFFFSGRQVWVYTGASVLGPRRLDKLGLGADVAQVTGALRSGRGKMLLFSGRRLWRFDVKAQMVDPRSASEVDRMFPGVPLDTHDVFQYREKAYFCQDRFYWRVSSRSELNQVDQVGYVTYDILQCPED

MDA-MB-231 [18] = assay: Inhibition of MMP9 expression in human MDA-MB-231 cells after 24 hrs by Western blot analysis; type: functional, cell-based; how it was run: as §3

| SMILES | IC50 (K562 [1]) | IC50 (K562/A02 [2]) | also measured |
| --- | --- | --- | --- |
| COc1ccccc1C(=O)NCCN1Cc2cc(OC)c3c(c2-c2c(cc(OC)c4c2OCO4)C1)OCO3 | 15 µM | 63.9 µM |  |
| COc1ccccc1NC(=O)CCN1Cc2cc(OC)c3c(c2-c2c(cc(OC)c4c2OCO4)C1)OCO3 | 23.1 µM | 72.9 µM |  |
| COc1cc2c(c3c1OCO3)-c1c(cc(OC)c3c1OCO3)CN(CCCCCCNC(=O)c1cccs1)C2 | 12.5 µM | 29 µM |  |
| COc1cccc2c1C(=O)c1c(O)c3c(c(O)c1C2=O)C[C@@](O)(C(=O)CO)C[C@@H]3O[C@H]1C[C@H](N)[C@H](O)[C@H](C)O1 [DOXORUBICIN HYDROCHLORIDE] | 0.39 µM | 25 µM | selectivity ratio [3]: 64 |
| COc1cc2c(c3c1OCO3)-c1c(cc(OC)c3c1OCO3)CN(CCCCCCNC(=O)c1ccc(Cl)cc1)C2 | 5.85 µM | 18.4 µM |  |
| COc1cc2c(c3c1OCO3)-c1c(cc(OC)c3c1OCO3)CN(CCNC(=O)c1ccc(C)cc1)C2 | 14.4 µM | 28.2 µM |  |
| COc1ccccc1C(=O)NCCCCCCN1Cc2cc(OC)c3c(c2-c2c(cc(OC)c4c2OCO4)C1)OCO3 | 11 µM | 26.2 µM |  |
| COc1cc2c(c3c1OCO3)-c1c(cc(OC)c3c1OCO3)CN(CCCCCCNC(=O)c1ccc(Cl)c(Cl)c1)C2 | 5.07 µM | 11.5 µM |  |
| COc1ccc(C(=O)NCCCCCCN2Cc3cc(OC)c4c(c3-c3c(cc(OC)c5c3OCO5)C2)OCO4)cc1OC | 14.1 µM | 28.3 µM |  |
| COc1cc(C(=O)NCCN2Cc3cc(OC)c4c(c3-c3c(cc(OC)c5c3OCO5)C2)OCO4)cc(OC)c1OC | 16.9 µM | 47.2 µM | residual activity [4]: 58.2%; Activity (MDA-MB-231 [5]): Active; fold change (FC) (K562/A02 [6]): 3.82; IC50 (MDA-MB-231 [7]): 85.8 µM; Activity (MDA-MB-231 [8]): Active; inhibition [9]: Dose-dependent effect; inhibition (K562/A02 [10]): Dose-dependent effect; Activity (K562/A02 [11]): inactive; Activity (MDA-MB-231 [12]): 65.7%; inhibition (MDA-MB-231 [13]): Dose-dependent effect; Activity (K562/A02 [14]): inactive; inhibition (K562 [15]): inactive; residual activity [16]: 59.1%; inhibition [17]: Dose-dependent effect; inhibition (MDA-MB-231 [18]): Dose-dependent effect |
| COc1cc(C(=O)NCCCCCCN2Cc3cc(OC)c4c(c3-c3c(cc(OC)c5c3OCO5)C2)OCO4)cc(OC)c1OC | 11.8 µM | 31.8 µM |  |
| COc1ccc(NC(=O)CCN2Cc3cc(OC)c4c(c3-c3c(cc(OC)c5c3OCO5)C2)OCO4)cc1 | 29.8 µM | 43.2 µM |  |
| COc1cc2c(c3c1OCO3)-c1c(cc(OC)c3c1OCO3)CN(CCCCCCNC(=O)c1ccc(Cl)cc1Cl)C2 | 13.7 µM | 34.5 µM |  |
| COc1ccc(C(=O)NCCN2Cc3cc(OC)c4c(c3-c3c(cc(OC)c5c3OCO5)C2)OCO4)cc1OC | 30.5 µM | 65.8 µM | inhibition (K562/A02 [10]): Dose-dependent effect; inhibition (K562 [15]): inactive |
| COc1ccc(NC(=O)CCN2Cc3cc(OC)c4c(c3-c3c(cc(OC)c5c3OCO5)C2)OCO4)cc1OC | 34.8 µM | 69.9 µM | residual activity [4]: 52.6%; Activity (MDA-MB-231 [5]): Active; fold change (FC) (K562/A02 [6]): 5.76; IC50 (MDA-MB-231 [7]): 80.5 µM; Activity (MDA-MB-231 [8]): Active; inhibition [9]: Dose-dependent effect; inhibition (K562/A02 [10]): Dose-dependent effect; Activity (K562/A02 [11]): inactive; Activity (MDA-MB-231 [12]): 54.8%; inhibition (MDA-MB-231 [13]): Dose-dependent effect; Activity (K562/A02 [14]): inactive; inhibition (K562 [15]): inactive; residual activity [16]: 52.8%; inhibition [17]: Dose-dependent effect; inhibition (MDA-MB-231 [18]): Dose-dependent effect |
| COc1cc2c(c3c1OCO3)-c1c(cc(OC)c3c1OCO3)CN(CCc1ccc3c(c1)OCO3)C2 | 51.4 µM | > 100 µM | fold change (FC) (K562/A02 [6]): 3.99 |
| COc1cc2c(c3c1OCO3)-c1c(cc(OC)c3c1OCO3)CN(CCCCCCNC(=O)c1ccc(C)cc1)C2 | 8.18 µM | 23.3 µM |  |
